Measurements pooled from the literature.
Each line is one published result; the experiments were not run side by side.
Target: Serine/threonine-protein kinase NLK (NLK, Homo sapiens, UniProt Q9UBE8)
One construct used (Q9UBE8 1-527): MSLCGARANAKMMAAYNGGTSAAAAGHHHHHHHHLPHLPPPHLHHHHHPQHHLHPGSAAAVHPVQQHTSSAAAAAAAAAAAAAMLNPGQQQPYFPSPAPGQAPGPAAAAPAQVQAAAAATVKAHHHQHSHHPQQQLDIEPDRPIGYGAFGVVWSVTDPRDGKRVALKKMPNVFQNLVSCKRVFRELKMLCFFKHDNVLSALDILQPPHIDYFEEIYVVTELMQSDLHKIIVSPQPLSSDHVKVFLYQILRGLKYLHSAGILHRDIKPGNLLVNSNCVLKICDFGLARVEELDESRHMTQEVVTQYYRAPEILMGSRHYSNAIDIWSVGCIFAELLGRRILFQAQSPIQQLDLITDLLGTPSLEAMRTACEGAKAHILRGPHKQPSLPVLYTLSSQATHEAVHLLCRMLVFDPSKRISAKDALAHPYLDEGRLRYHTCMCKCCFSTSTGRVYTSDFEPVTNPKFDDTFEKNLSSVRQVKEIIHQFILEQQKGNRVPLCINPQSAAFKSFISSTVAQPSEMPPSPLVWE

| SMILES | read-out | action | method | tested at | quantity | value |
| --- | --- | --- | --- | --- | --- | --- |
| CC(=O)C1=C(C)N(c2cccc(C(F)(F)F)c2)C(=O)N[C@@H]1c1ccc(C#N)nc1 | cell-free assay | – | competition with immobilised ligand | 1 µM | remaining binding | 93% |
| N#CCCc1ccc2c(c1)-c1[nH]c3ccc([N+](=O)[O-])cc3c1CC(=O)N2 | cell-free assay | – | – | 0.5 µM | remaining signal | 89.7% |
| Cn1cncc1C1=CN(c2ncnc3[nH]cnc23)CCS1 | enzyme activity | inhibitor | radiometric | 2 µM | inhibition | 43% |
| CCCOc1ccc(OC)c(F)c1C(=O)c1ccc(C(=O)N[C@@H]2CNC[C@H]2NC(=O)c2ccc3[nH]ncc3c2)cc1 | enzyme activity | inhibitor | – | 10 µM | remaining activity | 59% |
| CC(C)(O)c1cncc(-c2nc3ccc(F)cc3n2C2CC2)c1 | cell-free assay | – | competition with immobilised ligand | 1 µM | remaining binding | 100% |
| Cc1ccc(Nc2nccc(N(C)c3ccc4c(C)n(C)nc4c3)n2)cc1S(N)(=O)=O | enzyme activity | inhibitor | – | 0.3 µM | inhibition | 19% |
| Cc1cnc(NC2CCOCC2)nc1-n1cnc(C(=O)NC(CN)c2cc(F)cc(Cl)c2)c1 (stereo not shown) | enzyme activity | inhibitor | radiometric | 1 µM | remaining activity | 47% |
| O=C(NCCCC1CCCCC1)c1ccc(CNC(=O)c2cnn(-c3ccccc3)c2C(F)(F)F)cc1 | cell-free assay | – | competition with immobilised ligand | 0.1 µM | remaining binding | 100% |
| CC(C)(O)[C@H]1CC[C@H](Nc2ccc3ncc(-c4cccc(C(F)(F)F)c4)n3n2)CC1 | enzyme activity | inhibitor | – | 1 µM | remaining activity | 93.3% |
| Nc1ncnc2occ(-c3ccc(NC(=O)Nc4cc(C(F)(F)F)ccc4F)cc3)c12 | cell-free assay | – | – | 20 µM | remaining signal | 19% |
| CC(C)(C)c1nc(-c2cccc(NS(=O)(=O)c3c(F)cccc3F)c2F)c(-c2ccnc(N)n2)s1 | enzyme activity | inhibitor | radiometric | 1 µM | remaining activity | 78% |
| O=C(Nc1cnn(-c2csc(C(=O)NC3COC3)c2)c1)Nc1c(F)cccc1Cl | enzyme activity | inhibitor | – | 5 µM | remaining activity | 87.4% |
| CSc1cccnc1N1CCN(Cc2nc3ccccc3[nH]2)CC1 | binding | – | competition with immobilised ligand | 1 µM | remaining binding | 100% |
| Fc1cccc(-n2cnc3c(NCc4nc5c(F)c(F)ccc5[nH]4)nc(N4CCOCC4)nc32)c1 | binding | – | competition with immobilised ligand | 10 µM | binding vs control | 98% |
| COc1cc(Cl)c(C(=O)N[C@@H](CN[C@H]2CC[C@@H](N)CC2)Cc2ccc(C#N)cc2)cc1-c1ccc(CN[C@H](C)c2ccc(C)cc2)o1 | enzyme activity | inhibitor | – | 1 µM | remaining activity | 88% |
| CCN(CC)c1ccc(C2=NNC(=O)CC2C)cc1[N+](=O)[O-] (stereo not shown) | enzyme activity | inhibitor | – | 10 µM | remaining activity | 105% |
| CS(=O)(=O)c1cc(C2(NC(=O)c3cncc4c3cnn4-c3ccc(F)cc3)CC2)ccn1 | cell-free assay | – | competition with immobilised ligand | 1 µM | remaining binding | 100% |
| Cc1cc(NC(=O)c2cccc3cc(-c4cccc5[nH]nc(N)c45)ccc23)ccc1F | enzyme activity | inhibitor | – | 0.1 µM | activity vs control | 97% |
| CCN(CC)CCNC(=O)c1c(C)[nH]c(/C=C2\C(=O)Nc3ccc(F)cc32)c1C | enzyme activity | inhibitor | – | 0.3 µM | inhibition | -7% |
